Active and inactive are the calls of the source.
How the values were obtained:
[1] = system: Mus musculus; assay: Anticonvulsant activity in albino CF-1 mouse assessed as protection against subcutaneous metrazol-induced seizure at 300 mg/kg, ip after 4 hrs; format: functional, organism-based; set-up: dose 300 mg/kg
Method in brief: (§1)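 Mice (male CF-1 albino, 18–25 g) pretreated i.p. with 30, 100 or 300 mg/kg in 0.5% methyl cellulose. Metrazol, at a dose convulsing 97% of animals, injected subcutaneously into the loose skin fold at the midline of the neck. Animals isolated and watched for 30 min for absence of seizure. Minimum dose active in half or more of mice recorded.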

[2] = system: Mus musculus; assay: Anticonvulsant activity in albino CF-1 mouse assessed as protection against subcutaneous metrazol-induced seizure at 300 mg/kg, ip after 0.5 hrs; format: functional, organism-based; set-up: dose 300 mg/kg; method in brief: as §1
[3] = system: Mus musculus; assay: Anticonvulsant activity in ip dosed albino CF-1 mouse assessed as protection against maximal electroshock-induced seizures after 4 hrs; format: functional; conditions: albino CF-1, ip, read-out: MED
Method in brief: (§2)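 Male CF-1 albino mice (18–25 g) dosed i.p. at 30, 100 and 300 mg/kg as suspension in 0.5% methyl cellulose. 60 Hz alternating current, 50 mA, delivered 0.2 s via corneal electrodes primed with 0.5% tetracaine HCl electrolyte. Protection = abolition of hind limb tonic extensor component. Value reported is the minimum dose active in half or more of mice.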

[4] = system: Mus musculus; assay: Anticonvulsant activity in ip dosed albino CF-1 mouse assessed as protection against maximal electroshock-induced seizures after 0.5 hrs; format: functional; conditions: albino CF-1, ip, read-out: MED
Method in brief: (§3)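 Male CF-1 mice (18–25 g) received compound suspended in 0.5% methyl cellulose, i.p. at 30, 100 or 300 mg/kg. A 60 Hz alternating current (50 mA, 0.2 s) was delivered through corneal electrodes primed with 0.5% tetracaine HCl. Protection was defined as abolition of the hind limb tonic extensor component. The value reported is the minimum dose active in half or more of mice.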

[5] = system: Mus musculus; assay: Anticonvulsant activity in ip dosed albino CF-1 mouse assessed as protection against maximal electroshock-induced seizures after 2 hrs; format: functional; conditions: albino CF-1, ip, read-out: MED; method in brief: as §3
[6] = system: Mus musculus; assay: Neurotoxicity in albino CF-1 mouse assessed as minimum motor impairment at 300 mg/kg, ip after 4 hrs by rotarod test; format: toxicity, organism-based; set-up: dose 300 mg/kg, route intraperitoneal; conditions: in vivo
Method in brief: (§4)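 Minimal motor impairment assessed in male CF-1 albino mice (18–25 g) at 0.5 and 4 h after i.p. doses of 30, 100 and 300 mg/kg, given in 0.5% methyl cellulose. Minimum dose toxic in half or more of mice recorded.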

[7] = system: Mus musculus; assay: Anticonvulsant activity in albino CF-1 mouse assessed as protection against 6 Hz psychomotor seizure at 100 mg/kg, ip after 2 hrs by minimal clonic seizure test; format: functional
Method in brief: (§5)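 Male CF-1 albino mice (18–25 g) given compound i.p., suspended in 0.5% methyl cellulose, 100 mg/kg in screen. Four mice per time point challenged at 0.25, 0.5, 1.0, 2.0 and 4.0 h via corneal electrodes (32 mA, 3 s, 6 Hz). Protection = absence of psychomotor seizure (minimal clonic phase, automatistic behaviours). Scored as animals protected/tested.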

[8] = system: Rattus norvegicus; assay: Acute toxicity in albino Sprague-Dawley rat pilocarpine-induced status prevention model at 100 mg/kg, ip measured 0.5 hrs post pilocarpine challenge; format: organism-based; set-up: dose 100 mg/kg, route intraperitoneal; conditions: in vivo
Method in brief: (§6)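 Acute motor-impairment screen in the PISP programme, using male Sprague Dawley rats. Compound was suspended in 0.5% methyl cellulose and given i.p. at 100, 300 or 600 mg/kg. Two rats were used per dose. Behaviour was closely observed and recorded over a 4 h period at 0.25, 0.5, 1.0, 2.0 and 4.0 h. The result is scored as number toxic over number tested.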

[9] = system: Rattus norvegicus; assay: Acute toxicity in albino Sprague-Dawley rat pilocarpine-induced status prevention model at 600 mg/kg, ip measured 0.25 hrs post pilocarpine challenge; format: organism-based; set-up: dose 600 mg/kg, route intraperitoneal; conditions: in vivo; method in brief: as §6
[10] = system: Rattus norvegicus; assay: Acute toxicity in albino Sprague-Dawley rat pilocarpine-induced status prevention model at 600 mg/kg, ip measured 1 hr post pilocarpine challenge; format: organism-based; set-up: dose 600 mg/kg, route intraperitoneal; conditions: in vivo; method in brief: as §6
[11] = system: Rattus norvegicus; assay: Acute toxicity in albino Sprague-Dawley rat pilocarpine-induced status prevention model at 300 mg/kg, ip measured 0.5 hrs post pilocarpine challenge; format: organism-based; set-up: dose 300 mg/kg, route intraperitoneal; conditions: in vivo; method in brief: as §6
[12] = Octanol-phosphate buffer partition coefficient, log P of the compound at 5 mg after 24 hrs by UV spectroscopic analysis; format: physicochemical
Method in brief: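 5 mg compound added to 10 mL octanol plus 10 mL phosphate buffer in a stoppered tube. Mixture shaken mechanically 24 h at room temperature, then left 6 h in a separating funnel to equilibrate.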

[13] = system: Rattus norvegicus; assay: Acute toxicity in albino Sprague-Dawley rat pilocarpine-induced status prevention model at 100 mg/kg, ip measured 2 hrs post pilocarpine challenge; format: organism-based; set-up: dose 100 mg/kg, route intraperitoneal; conditions: in vivo; method in brief: as §6
[14] = system: Rattus norvegicus; assay: Acute toxicity in albino Sprague-Dawley rat pilocarpine-induced status prevention model at 100 mg/kg, ip measured 0.25 hrs post pilocarpine challenge; format: organism-based; set-up: dose 100 mg/kg, route intraperitoneal; conditions: in vivo; method in brief: as §6
[15] = system: Rattus norvegicus; assay: Acute toxicity in albino Sprague-Dawley rat pilocarpine-induced status prevention model at 600 mg/kg, ip measured 2 hrs post pilocarpine challenge; format: organism-based; set-up: dose 600 mg/kg, route intraperitoneal; conditions: in vivo; method in brief: as §6
[16] = system: Mus musculus; assay: Neurotoxicity in albino CF-1 mouse assessed as minimum motor impairment at 300 mg/kg, ip after 0.5 hrs by rotarod test; format: toxicity, organism-based; set-up: dose 300 mg/kg, route intraperitoneal; conditions: in vivo; method in brief: as §4
[17] = system: Rattus norvegicus; assay: Acute toxicity in albino Sprague-Dawley rat pilocarpine-induced status prevention model at 600 mg/kg, ip measured 0.5 hrs post pilocarpine challenge; format: organism-based; set-up: dose 600 mg/kg, route intraperitoneal; conditions: in vivo; method in brief: as §6
[18] = system: Rattus norvegicus; assay: Acute toxicity in albino Sprague-Dawley rat pilocarpine-induced status prevention model at 300 mg/kg, ip measured 0.25 hrs post pilocarpine challenge; format: organism-based; set-up: dose 300 mg/kg, route intraperitoneal; conditions: in vivo; method in brief: as §6
[19] = system: Rattus norvegicus; assay: Acute toxicity in albino Sprague-Dawley rat pilocarpine-induced status prevention model at 300 mg/kg, ip measured 2 hrs post pilocarpine challenge; format: organism-based; set-up: dose 300 mg/kg, route intraperitoneal; conditions: in vivo; method in brief: as §6
[20] = system: Rattus norvegicus; assay: Acute toxicity in albino Sprague-Dawley rat pilocarpine-induced status prevention model at 600 mg/kg, ip measured 4 hrs post pilocarpine challenge; format: organism-based; set-up: dose 600 mg/kg, route intraperitoneal; conditions: in vivo; method in brief: as §6
[21] = system: Rattus norvegicus; assay: Acute toxicity in albino Sprague-Dawley rat pilocarpine-induced status prevention model at 300 mg/kg, ip measured 1 hr post pilocarpine challenge; format: organism-based; set-up: dose 300 mg/kg, route intraperitoneal; conditions: in vivo; method in brief: as §6
[22] = system: Rattus norvegicus; assay: Acute toxicity in albino Sprague-Dawley rat pilocarpine-induced status prevention model at 100 mg/kg, ip measured 1 hr post pilocarpine challenge; format: organism-based; set-up: dose 100 mg/kg, route intraperitoneal; conditions: in vivo; method in brief: as §6
[23] = system: Mus musculus; assay: Anticonvulsant activity in albino CF-1 mouse assessed as protection against 6 Hz psychomotor seizure at 100 mg/kg, ip after 1 hr by minimal clonic seizure test; format: functional; method in brief: as §5
[24] = system: Mus musculus; assay: Anticonvulsant activity in albino CF-1 mouse assessed as protection against 6 Hz psychomotor seizure at 100 mg/kg, ip after 0.5 hrs by minimal clonic seizure test; format: functional; conditions: route intraperitoneal; method in brief: as §5
[25] = system: Rattus norvegicus; assay: Acute toxicity in albino Sprague-Dawley rat pilocarpine-induced status prevention model at 300 mg/kg, ip measured 4 hrs post pilocarpine challenge; format: organism-based; set-up: dose 300 mg/kg, route intraperitoneal; conditions: in vivo; method in brief: as §6
[26] = system: Mus musculus; assay: Anticonvulsant activity in albino CF-1 mouse assessed as protection against 6 Hz psychomotor seizure at 100 mg/kg, ip after 4 hrs by minimal clonic seizure test; format: functional, organism-based; set-up: dose 100 mg/kg; method in brief: as §5
[27] = system: Mus musculus; assay: Anticonvulsant activity in albino CF-1 mouse assessed as protection against 6 Hz psychomotor seizure at 100 mg/kg, ip after 0.25 hrs by minimal clonic seizure test; format: functional; method in brief: as §5
[28] = system: Rattus norvegicus; assay: Acute toxicity in albino Sprague-Dawley rat pilocarpine-induced status prevention model at 100 mg/kg, ip measured 4 hrs post pilocarpine challenge; format: organism-based; set-up: dose 100 mg/kg, route intraperitoneal; conditions: in vivo; method in brief: as §6
[29] = Neuroprotective activity in hippocampal slice assessed as protection against NMDA-induced cell death using propidium iodide staining; format: functional, tissue-based; conditions: Hippocampus
Method in brief: (§7)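 Qualitative primary screen on organotypic hippocampal slice cultures. Cell death induced by NMDA or kainic acid, with or without test compound. Propidium iodide present in all wells; PI fluorescence intensity taken as proportional to cell death.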

[30] = organism: Mus musculus; assay: Protective index, ratio of TD50 for albino CF-1 mouse to ED50 for albino CF-1 mouse by 6 Hz psychomotor seizure test; format: functional
[31] = Neuroprotective activity in hippocampal slice assessed as protection against kainic acid-induced cell death using propidium iodide staining; format: functional, tissue-based; conditions: Hippocampus; method in brief: as §7
[32] = Neurotoxicity in ip dosed albino CF-1 mouse assessed as minimum motor impairment after 0.5 hrs by rotarod test; format: toxicity, organism-based; conditions: in vivo
[33] = system: Mus musculus; assay: Anticonvulsant activity in ip dosed albino CF-1 mouse assessed as protection against 6 Hz psychomotor seizure after 0.5 hrs by minimal clonic seizure test; format: functional; conditions: albino CF-1, ip; method in brief: as §5
[34] = system: Mus musculus; assay: Anticonvulsant activity in albino CF-1 mouse assessed as protection against maximal electroshock-induced seizures at 300 mg/kg, ip after 0.5 hrs; format: functional, organism-based; set-up: dose 300 mg/kg; method in brief: as §2
[35] = system: Mus musculus; assay: Anticonvulsant activity in albino CF-1 mouse assessed as protection against maximal electroshock-induced seizures at 300 mg/kg, ip after 4 hrs; format: functional, organism-based; set-up: dose 300 mg/kg; method in brief: as §2
[36] = system: Mus musculus; assay: Anticonvulsant activity in albino CF-1 mouse assessed as protection against maximal electroshock-induced seizures at 300 mg/kg, ip after 2 hrs; format: functional, organism-based; set-up: dose 300 mg/kg; method in brief: as §2
[37] = system: Mus musculus; assay: Anticonvulsant activity in ip dosed albino CF-1 mouse assessed as protection against subcutaneous metrazol-induced seizures after 0.5 hrs; format: functional; conditions: albino CF-1, 0.5 h, read-out: MED
Method in brief: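 Male CF-1 mice (18–25 g) were given compound i.p. at 30, 100 or 300 mg/kg, suspended in 0.5% methyl cellulose. Metrazol was injected subcutaneously into a loose skin fold at the neck midline, at the dose that induces convulsions in 97% of animals. Mice were isolated and watched for 30 min for absence of seizure. The value reported is the minimum dose active in half or more of mice.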

O=C1NC(=O)C(c2ccccc2)(c2ccccc2)N1 [PHENYTOIN]
Activity [1]: inactive | Activity [2]: inactive | minimal effective dose [3]: 30 mg/kg | minimal effective dose [4]: 30 mg/kg | minimal effective dose [5]: 30 mg/kg

Cc1cc(Oc2ccc(/C=N/NC(=S)Nc3ccc(Br)cc3)cc2)ccc1Cl
Activity [6]: Non-toxic | Activity ([7]; route intraperitoneal): 50% | Activity [8]: Non-toxic | Activity [9]: Non-toxic | Activity [10]: Non-toxic | Activity [11]: Non-toxic | logP at 24 h [12]: 7.89 | Activity [13]: Non-toxic | Activity [14]: Non-toxic | Activity [15]: Non-toxic | Activity [16]: Non-toxic | Activity [17]: Non-toxic | Activity [18]: Non-toxic | Activity [19]: Non-toxic | Activity [20]: Non-toxic | Activity [21]: Non-toxic | Activity [22]: Non-toxic | Activity ([23]; route intraperitoneal): 50% | Activity [24]: 75% | Activity [25]: Non-toxic | Activity [26]: inactive | Activity [27]: Active | Activity [28]: Non-toxic

Fc1ccc(NC(=S)N/N=C/c2ccc(Oc3ccc(Cl)cc3)cc2)cc1
Activity [29]: inactive | Activity [6]: Non-toxic | Activity [7]: Active | Ratio TD50/ED50 [30]: >2.5 | logP at 24 h [12]: 5.78 | Activity [16]: Non-toxic | Activity [23]: Active | Activity [24]: 100% | Activity [31]: inactive | Activity [26]: Active | TD50 at 0.5 h [32]: > 500 mg/kg | Activity ([27]; route intraperitoneal): 75% | ED50 [33]: > 200 mg/kg

CCCC(CCC)C(=O)[O-].[Na+] [VALPROATE SODIUM]
Activity [6]: Non-toxic | Activity [1]: inactive | Activity [34]: inactive | Activity [16]: Non-toxic | Activity [35]: inactive | Activity [36]: inactive | minimal effective dose [37]: 300 mg/kg
